{
  "source": "ChEMBL document CHEMBL1123960",
  "about": "“Thyroid hormone analogues. Synthesis of 3'-substituted 3,5-diiodo-L-thyronines and quantitative structure-activity studies of in vitro and in vivo thyromimetic activities in rat liver and heart” (J Med Chem, 1988)",
  "key": {"[1]": {"molecular_target": "T1, Thyroid hormone receptor beta (Rattus norvegicus) (UniProt P18113)", "T1 sequence (whole entry)": "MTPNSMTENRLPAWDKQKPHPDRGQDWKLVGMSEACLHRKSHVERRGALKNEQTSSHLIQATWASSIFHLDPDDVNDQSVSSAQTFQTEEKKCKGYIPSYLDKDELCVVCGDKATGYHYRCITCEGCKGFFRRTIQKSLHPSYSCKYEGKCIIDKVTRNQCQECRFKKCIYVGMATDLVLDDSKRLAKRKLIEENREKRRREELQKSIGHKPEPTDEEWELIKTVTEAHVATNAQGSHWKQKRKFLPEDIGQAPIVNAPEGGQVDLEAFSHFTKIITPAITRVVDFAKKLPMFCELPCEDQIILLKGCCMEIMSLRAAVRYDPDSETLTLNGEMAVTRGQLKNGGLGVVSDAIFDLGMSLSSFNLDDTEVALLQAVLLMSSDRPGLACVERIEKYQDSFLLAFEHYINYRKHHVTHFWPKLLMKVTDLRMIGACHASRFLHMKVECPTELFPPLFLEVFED", "experiment": "Thyromimetic activity (induction of GPDH) in rat liver expressed as percentage of ratio of the ED50 for T3; F= Full agonist", "type": "functional", "settings": "filed as agonist", "summary_of_the_method": "(§1)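 Hypothyroid rats received a single intramuscular injection in 0.15 M NaCl/0.01 M NaOH vehicle (1 mL/kg), up to 50 mg/kg. Mitochondrial GPDH activity was measured in the organ 48 h later. Dose-response curves were fitted to a hyperbola by nonlinear fitting to give ED50, and rel ED50 = (ED50 T3 / ED50 compound) × 100. Where the maximum was below T3's, the percent of maximal response at 50 mg/kg was calculated.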"}, "[2]": {"molecular_target": "T1, Thyroid hormone receptor beta (Rattus norvegicus)", "experiment": "Thyromimetic activity (induction of GPDH) in rat heart expressed as percentage of ratio of the ED50 for T3; F= Full agonist", "type": "functional, tissue-based", "settings": "filed as agonist", "summary_of_the_method": "as §1"}, "[3]": {"experiment": "pKa for compound was evaluated", "type": "physicochemical"}, "[4]": {"molecular_target": "T1, Thyroid hormone receptor beta (Rattus norvegicus)", "experiment": "Thyromimetic activity (induction of GPDH) in rat heart expressed as percentage of ratio of the ED50 for T3; I= Inactive", "type": "functional, tissue-based", "summary_of_the_method": "as §1"}, "Rattus norvegicus [5]": {"species_on_record": "Rattus norvegicus", "experiment": "Thyromimetic activity (induction of GPDH) in rat liver expressed as percentage of ratio of the ED50 for T3 to that of the test compound; Full agonist", "type": "functional, organism-based", "settings": "filed as agonist", "summary_of_the_method": "as §1"}, "Rattus norvegicus [6]": {"species_on_record": "Rattus norvegicus", "experiment": "Thyromimetic activity (induction of GPDH) in rat liver expressed as percentage of ratio of the ED50 for T3 to that of the test compound; I= Inactive", "type": "functional, organism-based", "summary_of_the_method": "as §1"}, "Rattus norvegicus [7]": {"species_on_record": "Rattus norvegicus", "experiment": "Thyromimetic activity (induction of GPDH) in rat heart expressed as percentage of ratio of the ED50 for T3 to that of the test compound; LM= Low maximum response", "type": "functional, organism-based", "settings": "filed as partial agonist", "summary_of_the_method": "as §1"}, "Rattus norvegicus [8]": {"species_on_record": "Rattus norvegicus", "experiment": "Thyromimetic activity (induction of GPDH) in rat heart expressed as percentage of ratio of the ED50 for T3 to that of the test compound; Full agonist", "type": "functional, organism-based", "settings": "filed as agonist", "summary_of_the_method": "as §1"}, "Rattus norvegicus [9]": {"system": "Rattus norvegicus", "experiment": "Relative in vivo thyromimetic potency (GPDH induction) in rat heart, expressed as percent ratio of ED50 for T3 to that of compound; F= Full agonist", "settings": "filed as agonist"}},
  "note": "Activity calls are given as the source filed them. The calls are words filed in the database; no cut-off is given here.",
  "data": [
    {"smiles": "CC(C)Cc1cc(Oc2c(I)cc(CC(N)C(=O)O)cc2I)ccc1O", "note": "(stereo unspecified)", "values": [
      {"measurement": "Relative ED50", "setting": "[1]", "result": "Agonist"},
      {"measurement": "Relative ED50", "setting": "[2]", "result": "Agonist"}
    ]},
    {"smiles": "CCOCCCc1cc(Oc2c(I)cc(CC(N)C(=O)O)cc2I)ccc1O", "note": "(stereo unspecified)", "values": [
      {"measurement": "Relative ED50", "setting": "[1]", "result": "Agonist"}
    ]},
    {"smiles": "N[C@@H](Cc1cc(I)c(Oc2ccc(O)c(I)c2)c(I)c1)C(=O)O", "note": "[LIOTHYRONINE]", "values": [
      {"measurement": "pKa", "setting": "[3]", "result": 8.51}
    ]},
    {"smiles": "NC(Cc1cc(I)c(Oc2ccc(O)c(-c3ccccc3)c2)c(I)c1)C(=O)O", "note": "(stereo unspecified)", "values": [
      {"measurement": "pKa", "setting": "[3]", "result": 10}
    ]},
    {"smiles": "CC(C)(C)c1cc(Oc2c(I)cc(CC(N)C(=O)O)cc2I)ccc1O", "note": "(stereo unspecified)", "values": [
      {"measurement": "pKa", "setting": "[3]", "result": 10.6}
    ]},
    {"smiles": "NC(Cc1cc(I)c(Oc2ccc(O)c([N+](=O)[O-])c2)c(I)c1)C(=O)O", "note": "(stereo unspecified)", "values": [
      {"measurement": "pKa", "setting": "[3]", "result": 7.23},
      {"measurement": "Relative ED50", "setting": "[2]", "result": "Agonist"}
    ]},
    {"smiles": "CCCCOCc1cc(Oc2c(I)cc(CC(N)C(=O)O)cc2I)ccc1O", "note": "(stereo unspecified)", "values": [
      {"measurement": "Relative ED50", "setting": "[1]", "result": "Agonist"},
      {"measurement": "Relative ED50", "setting": "[2]", "result": "Agonist"}
    ]},
    {"smiles": "CC(=O)NCCCc1cc(Oc2c(I)cc(CC(N)C(=O)O)cc2I)ccc1O", "note": "(stereo unspecified)", "values": [
      {"measurement": "Relative ED50", "setting": "[4]", "result": "inactive"}
    ]},
    {"smiles": "CCC(C)c1cc(Oc2c(I)cc(CC(N)C(=O)O)cc2I)ccc1O", "note": "(stereo unspecified)", "values": [
      {"measurement": "Relative ED50", "setting": "[1]", "result": "Agonist"},
      {"measurement": "Relative ED50", "setting": "[2]", "result": "Agonist"}
    ]},
    {"smiles": "CCCCc1cc(Oc2c(I)cc(CC(N)C(=O)O)cc2I)ccc1O", "note": "(stereo unspecified)", "values": [
      {"measurement": "Relative ED50", "setting": "[2]", "result": "Agonist"}
    ]},
    {"smiles": "NC(Cc1cc(I)c(Oc2ccc(O)c(CO)c2)c(I)c1)C(=O)O", "note": "(stereo unspecified)", "values": [
      {"measurement": "pKa", "setting": "[3]", "result": 9.92}
    ]},
    {"smiles": "CCC(=O)c1cc(Oc2c(I)cc(CC(N)C(=O)O)cc2I)ccc1O", "note": "(stereo unspecified)", "values": [
      {"measurement": "Relative ED50", "setting": "Rattus norvegicus [5]", "result": "Agonist"}
    ]},
    {"smiles": "NCc1cc(Oc2c(I)cc(CC(N)C(=O)O)cc2I)ccc1O", "note": "(stereo unspecified)", "values": [
      {"measurement": "Relative ED50", "setting": "[4]", "result": "inactive"},
      {"measurement": "Relative ED50", "setting": "Rattus norvegicus [6]", "result": "inactive"}
    ]},
    {"smiles": "NC(Cc1cc(I)c(Oc2ccc(O)c(Br)c2)c(I)c1)C(=O)O", "note": "(stereo unspecified)", "values": [
      {"measurement": "pKa", "setting": "[3]", "result": 8.45}
    ]},
    {"smiles": "NCCc1cc(Oc2c(I)cc(CC(N)C(=O)O)cc2I)ccc1O", "note": "(stereo unspecified)", "values": [
      {"measurement": "Relative ED50", "setting": "[4]", "result": "inactive"}
    ]},
    {"smiles": "NC(Cc1cc(I)c(Oc2ccc(O)c(CC3CCCCC3)c2)c(I)c1)C(=O)O", "note": "(stereo unspecified)", "values": [
      {"measurement": "Relative ED50", "setting": "[1]", "result": "Agonist"},
      {"measurement": "Relative ED50", "setting": "[2]", "result": "Agonist"}
    ]},
    {"smiles": "Cc1cc(Oc2c(I)cc(CC(N)C(=O)O)cc2I)ccc1O", "note": "(stereo unspecified)", "values": [
      {"measurement": "pKa", "setting": "[3]", "result": 10.3}
    ]},
    {"smiles": "CCC(=O)NCCc1cc(Oc2c(I)cc(CC(N)C(=O)O)cc2I)ccc1O", "note": "(stereo unspecified)", "values": [
      {"measurement": "Relative ED50", "setting": "[4]", "result": "inactive"}
    ]},
    {"smiles": "COCc1cc(Oc2c(I)cc(CC(N)C(=O)O)cc2I)ccc1O", "note": "(stereo unspecified)", "values": [
      {"measurement": "pKa", "setting": "[3]", "result": 9.85},
      {"measurement": "Relative ED50", "setting": "[2]", "result": "Agonist"}
    ]},
    {"smiles": "CCCCSCc1cc(Oc2c(I)cc(CC(N)C(=O)O)cc2I)ccc1O", "note": "(stereo unspecified)", "values": [
      {"measurement": "Relative ED50", "setting": "[1]", "result": "Agonist"}
    ]},
    {"smiles": "NC(Cc1cc(I)c(Oc2ccc(O)c(C3CCCCC3)c2)c(I)c1)C(=O)O", "note": "(stereo unspecified)", "values": [
      {"measurement": "Relative ED50", "setting": "[1]", "result": "Agonist"}
    ]},
    {"smiles": "NC(Cc1cc(I)c(Oc2ccc(O)c(C(=O)O)c2)c(I)c1)C(=O)O", "note": "(stereo unspecified)", "values": [
      {"measurement": "Relative ED50", "setting": "[4]", "result": "inactive"},
      {"measurement": "Relative ED50", "setting": "Rattus norvegicus [6]", "result": "inactive"}
    ]},
    {"smiles": "NC(Cc1cc(I)c(Oc2ccc(O)c(CCCCO)c2)c(I)c1)C(=O)O", "note": "(stereo unspecified)", "values": [
      {"measurement": "Relative ED50", "setting": "Rattus norvegicus [7]", "result": "Partial agonist"}
    ]},
    {"smiles": "NC(Cc1cc(I)c(Oc2ccc(O)c(O)c2)c(I)c1)C(=O)O", "note": "(stereo unspecified)", "values": [
      {"measurement": "pKa", "setting": "[3]", "result": 9.34}
    ]},
    {"smiles": "NC(Cc1cc(I)c(Oc2ccc(O)c(C=O)c2)c(I)c1)C(=O)O", "note": "(stereo unspecified)", "values": [
      {"measurement": "pKa", "setting": "[3]", "result": 8.37},
      {"measurement": "Relative ED50", "setting": "Rattus norvegicus [8]", "result": "Agonist"}
    ]},
    {"smiles": "CC(=O)c1cc(Oc2c(I)cc(CC(N)C(=O)O)cc2I)ccc1O", "note": "(stereo unspecified)", "values": [
      {"measurement": "pKa", "setting": "[3]", "result": 10.1}
    ]},
    {"smiles": "C=CCc1cc(Oc2c(I)cc(CC(N)C(=O)O)cc2I)ccc1O", "note": "(stereo unspecified)", "values": [
      {"measurement": "pKa", "setting": "[3]", "result": 10.3}
    ]},
    {"smiles": "NC(Cc1cc(I)c(Oc2ccc(O)c(Cc3ccccc3)c2)c(I)c1)C(=O)O", "note": "(stereo unspecified)", "values": [
      {"measurement": "pKa", "setting": "[3]", "result": 10.1}
    ]},
    {"smiles": "NC(Cc1cc(I)c(Oc2ccc(O)c(F)c2)c(I)c1)C(=O)O", "note": "(stereo unspecified)", "values": [
      {"measurement": "Relative ED50", "setting": "[1]", "result": "Agonist"},
      {"measurement": "pKa", "setting": "[3]", "result": 8.73},
      {"measurement": "Relative ED50", "setting": "Rattus norvegicus [9]", "result": "Agonist"}
    ]},
    {"smiles": "NC(Cc1cc(I)c(Oc2ccc(O)c(Cl)c2)c(I)c1)C(=O)O", "note": "(stereo unspecified)", "values": [
      {"measurement": "pKa", "setting": "[3]", "result": 8.56}
    ]},
    {"smiles": "CC(C)c1cc(Oc2c(I)cc(CC(N)C(=O)O)cc2I)ccc1O", "note": "(stereo unspecified)", "values": [
      {"measurement": "pKa", "setting": "[3]", "result": 10.5}
    ]},
    {"smiles": "N[C@@H](Cc1cc(I)c(Oc2ccc(O)cc2)c(I)c1)C(=O)O", "values": [
      {"measurement": "pKa", "setting": "[3]", "result": 9.99}
    ]},
    {"smiles": "CCCC(=O)NCc1cc(Oc2c(I)cc(CC(N)C(=O)O)cc2I)ccc1O", "note": "(stereo unspecified)", "values": [
      {"measurement": "Relative ED50", "setting": "[4]", "result": "inactive"},
      {"measurement": "Relative ED50", "setting": "Rattus norvegicus [6]", "result": "inactive"}
    ]},
    {"smiles": "COCCCCc1cc(Oc2c(I)cc(CC(N)C(=O)O)cc2I)ccc1O", "note": "(stereo unspecified)", "values": [
      {"measurement": "Relative ED50", "setting": "[2]", "result": "Agonist"}
    ]}
  ]
}
